Data reported in ChEMBL document CHEMBL1949565, “4-nitrobenzyloxycarbonyl derivatives of O(6)-benzylguanine as hypoxia-activated prodrug inhibitors of O(6)-alkylguanine-DNA alkyltransferase (AGT), which produces resistance to agents targeting the O-6 position of DNA guanine” (J Med Chem, 2011).
Activity calls are given as the source filed them. The calls are words filed in the database; no cut-off is given here.

Key:
Homo sapiens [1] = organism: Homo sapiens; experiment: Inhibition of human recombinant AGT assessed as prevention of O6-(2-chloroethyl)guanine and N1,O6-ethanoguanine-DNA adduct repair at 0.1 uM after 30 mins by fluorescence assay
In short: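 Purified recombinant human AGT (~40 fmol) in stabilization buffer (20 mM Tris-HCl, 1 mM EDTA, 1 mg/mL BSA, 0.1 mM DTT, 2 μg/mL L1210 DNA, pH 7.4) preincubated with inhibitor 30 min, 37 °C. Then added to L1210 DNA substrate treated with a chloroethylating hydrazine (~50 fmol lesions), 30 min, 37 °C. Heated 50 °C 2–3 h. Cross-links quantified by Hoechst 33258 fluorescence before/after heat denaturation. Inhibition derived from remaining cross-link precursors.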

[2] = Prodrug activation assessed as formation of O6-benzylguanine in presence of Zn/EDTA
In short: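 Each agent at 50 μM in 50 mM Tris-HCl, 10 mM EDTA, pH 7.0, was shaken briefly with about 4 mg/mL Zn dust at room temperature. After centrifugation, the supernatant was analysed by reverse-phase HPLC with UV detection at 280 nm.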

[3] = Prodrug activation assessed as formation of O6-benzylguanine under normoxic condition at 20 uM after 1 hr by HPLC analysis in presence of xanthine/xanthine oxidase
In short: (§1)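 Test agent at 20 μM (from DMSO) in 100 mM potassium phosphate pH 7.4 at 37 °C, with either cytochrome P450 reductase plus 1 mM NADPH, or 0.16 units/mL xanthine oxidase plus 1 mM xanthine. Oxygen deficiency came from glucose oxidase/catalase with 10 mM glucose. Aerobic mixtures omitted glucose and were shaken as shallow layers in sealed flasks. Samples at 0 and 1 h were quenched with acetonitrile and analysed by HPLC.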

[4] = Prodrug activation assessed as formation of O6-benzylguanine under oxygen-deficient condition at 20 uM after 1 hr by HPLC analysis in presence of xanthine/xanthine oxidase; in short: as §1
[5] = Prodrug activation assessed as formation of O6-benzylguanine under normoxic condition at 20 uM after 1 hr by HPLC analysis in presence of NADPH:CYP450 reductase; format: ADME; in short: as §1
[6] = Prodrug activation assessed as formation of O6-benzylguanine under oxygen-deficient condition at 20 uM after 1 hr by HPLC analysis in presence of NADPH:CYP450 reductase; format: ADME; in short: as §1
Homo sapiens [7] = organism: Homo sapiens; experiment: Inhibition of human recombinant AGT assessed as prevention of O6-(2-chloroethyl)guanine and N1,O6-ethanoguanine-DNA adduct repair at 50 uM after 30 mins by fluorescence assay
In short: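 About 40 fmol purified recombinant human AGT in stabilization buffer (20 mM Tris-HCl, 1 mM EDTA, BSA 1 mg/mL, 0.1 mM DTT, L1210 DNA, pH 7.4) preincubated with inhibitor for 30 min at 37 °C. It was then incubated 30 min at 37 °C with L1210 DNA bearing O6-chloroethylguanine/N1,O6-ethanoguanine lesions (~50 fmol). Unrepaired lesions were converted to cross-links at 50 °C for 2–3 h. Cross-linking was read by Hoechst 33258 fluorescence before and after heat denaturation.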

DU-145 [8] = experiment: Prodrug activation in human DU145 cells assessed as formation of O6-benzylguanine under normoxic condition at 20 uM after 3 hrs by HPLC analysis; format: cell-based; details: du-145, 3 h
In short: (§2)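 Cells at 10^7/mL with ~20 μM prodrug at 37 °C: EMT6 in DMEM with 10% FBS, DU145 in α-MEM with 10% FBS, each with 10 mM glucose. Normoxic suspensions were shaken as shallow layers in flasks. Oxygen-deficient incubations used sealed tubes with an extra 10 mM glucose, glucose oxidase 2 units/mL and catalase 120 units/mL. Samples at 0–3 h were acetonitrile-extracted and analysed by HPLC.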

EMT6 [9] = experiment: Prodrug activation in mouse EMT6 cells assessed as formation of O6-benzylguanine under normoxic condition at 20 uM after 3 hrs by HPLC analysis; format: cell-based; details: emt6, 3 h; in short: as §2
EMT6 [10] = experiment: Prodrug activation in mouse EMT6 cells assessed as formation of O6-benzylguanine under oxygen-deficient condition at 20 uM after 3 hrs by HPLC analysis; format: cell-based; details: emt6, 3 h; in short: as §2
DU-145 [11] = experiment: Prodrug activation in human DU145 cells assessed as formation of O6-benzylguanine under oxygen-deficient condition at 20 uM after 3 hrs by HPLC analysis; format: cell-based; details: du-145, 3 h; in short: as §2
DU-145 [12] = experiment: Inhibition of AGT-mediated potentiation of laromustine-induced cytotoxicity in human DU145 cells at 40 uM pretreated for 6 hrs prior laromustine addition measured after 24 hrs incubation under normoxic condition by clonogenic assay; format: functional, cell-based
In short: (§3)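 DU145 monolayers seeded at 2.5 × 10^5 cells per flask and treated 3 days later. Pretreatment with prodrug for 6 h, then laromustine added in medium for 24 h at 37 °C; DMSO ≤ 0.05%. For oxygen deficiency, glucose oxidase 2 units/mL plus catalase 120 units/mL in high-glucose DMEM, with flasks nitrogen-flushed and sealed. Aerobic flasks were unsealed and lacked these enzymes. Colonies were crystal-violet stained after 10–14 days; plating in duplicate.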

DU-145 [13] = experiment: Inhibition of AGT-mediated potentiation of laromustine-induced cytotoxicity in human DU145 cells at 40 uM pretreated for 6 hrs prior laromustine addition measured after 24 hrs incubation under oxygen deficiency condition by clonogenic assay; format: functional, cell-based; in short: as §3

For Nc1nc(OCc2ccccc2)c2nc[nH]c2n1, the inhibition (Homo sapiens [1]) was 47%.
In the case of CC(OC(=O)Nc1nc(OCc2ccccc2)c2nc[nH]c2n1)c1ccc([N+](=O)[O-])cc1 (stereo unspecified), the Drug degradation [2] is reported as 35.4 %molar, the Drug metabolism [3] is reported as < 0.05 µM and the Drug metabolism [4] is reported as 11.6 µM. For the same compound, the Drug metabolism [5] was < 0.05 µM, the Drug metabolism [6] was 0.1 µM and the inhibition (Homo sapiens [7]) was < 1%. The Drug metabolism (DU-145 [8]) was “Not Active”, the Drug metabolism (EMT6 [9]) was “Not Active” and the Drug metabolism (EMT6 [10]) was “Active”.
With O=C(Nc1nc(OCc2ccccc2)c2nc[nH]c2n1)OCc1ccc([N+](=O)[O-])cc1 the Drug degradation [2] was 4 %molar, the Drug metabolism [3] was < 0.05 µM and the Drug metabolism [4] was 2.8 µM. For the same compound, the Drug metabolism [5] was < 0.05 µM, the Drug metabolism [6] was < 0.05 µM and the inhibition (Homo sapiens [7]) was < 1%. The Drug metabolism (DU-145 [8]) was “Not Active”, the Drug metabolism (EMT6 [9]) was “Not Active” and the Drug metabolism (EMT6 [10]) was “Active”.
In the case of CC(C)(OC(=O)Nc1nc(OCc2ccccc2)c2nc[nH]c2n1)c1ccc([N+](=O)[O-])cc1, the Drug degradation [2] is reported as 54.8 %molar, the Drug metabolism [3] is reported as < 0.05 µM and the Drug metabolism [4] is reported as 14.8 µM. For the same compound, the Drug metabolism [5] was 0.1 µM, the Drug metabolism [6] was 13.9 µM and the inhibition (Homo sapiens [7]) was < 1%. The Drug metabolism (DU-145 [8]) was “Not Active”, the Drug metabolism (EMT6 [9]) was “Not Active” and the Drug metabolism (DU-145 [11]) was “Active”. The Drug metabolism (EMT6 [10]) was “Active”, the inhibition (DU-145 [12]) was “inactive” and the inhibition (DU-145 [13]) was “Active”.
